Tests used:
Histone deacetylase 5 [1] = molecular target: T1, Histone deacetylase 5 (Homo sapiens, UniProt Q9UQL6); test: Inhibition of HDAC5 (unknown origin) incubated for 30 mins in presence of BSA and DTT by fluorescence assay
How it was run: (§1)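 Purified HDAC isoforms were tested up to a maximum of 1 μM. IC50 values are averages of duplicate experiments. Disulfide compounds were pretreated with DTT to reduce the disulfide bond.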

Histone deacetylase 11 = molecular target: T2, Histone deacetylase 11 (Homo sapiens, UniProt Q96DB2); test: Inhibition of HDAC11 (unknown origin) incubated for 3 hrs in presence of BSA and DTT by fluorescence assay; how it was run: as §1
T2 sequence (Q96DB2 whole entry): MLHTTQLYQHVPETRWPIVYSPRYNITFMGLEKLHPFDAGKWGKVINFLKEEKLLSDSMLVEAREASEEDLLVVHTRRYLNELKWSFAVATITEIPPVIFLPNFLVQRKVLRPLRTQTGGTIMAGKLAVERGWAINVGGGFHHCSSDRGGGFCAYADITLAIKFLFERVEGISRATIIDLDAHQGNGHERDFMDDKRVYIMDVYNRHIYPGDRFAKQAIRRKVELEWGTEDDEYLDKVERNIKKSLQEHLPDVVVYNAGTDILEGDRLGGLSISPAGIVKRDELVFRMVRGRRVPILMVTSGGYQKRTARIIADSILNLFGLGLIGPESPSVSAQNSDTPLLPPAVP

[2] = molecular target: Histone deacetylase (Homo sapiens) (UniProt Q13547+O15379+Q9UBN7+Q92769+Q9UQL6+Q8WUI4+Q9BY41+Q96DB2+P56524+Q9UKV0+Q969S8); test: Inhibition of HDAC in human HCT116 cells assessed as increase in histone H3 (Lys9/14) hyperacetylation after 8 to 24 hrs by immunoblotting method; assay type: cell-based; conditions: HCT-116
How it was run: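 HCT116 cells were treated across a dose range. Cellular HDAC inhibition was read as histone H3 (Lys9/14) hyperacetylation by immunoblot at 8 and 24 h post-treatment.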

[3] = molecular target: T3, Histone deacetylase 7 (Homo sapiens) (UniProt Q8WUI4); test: Inhibition of HDAC7 (unknown origin) at 1 uM incubated for 30 mins in presence of BSA and DTT by fluorescence assay; how it was run: as §1
T3 sequence (whole entry): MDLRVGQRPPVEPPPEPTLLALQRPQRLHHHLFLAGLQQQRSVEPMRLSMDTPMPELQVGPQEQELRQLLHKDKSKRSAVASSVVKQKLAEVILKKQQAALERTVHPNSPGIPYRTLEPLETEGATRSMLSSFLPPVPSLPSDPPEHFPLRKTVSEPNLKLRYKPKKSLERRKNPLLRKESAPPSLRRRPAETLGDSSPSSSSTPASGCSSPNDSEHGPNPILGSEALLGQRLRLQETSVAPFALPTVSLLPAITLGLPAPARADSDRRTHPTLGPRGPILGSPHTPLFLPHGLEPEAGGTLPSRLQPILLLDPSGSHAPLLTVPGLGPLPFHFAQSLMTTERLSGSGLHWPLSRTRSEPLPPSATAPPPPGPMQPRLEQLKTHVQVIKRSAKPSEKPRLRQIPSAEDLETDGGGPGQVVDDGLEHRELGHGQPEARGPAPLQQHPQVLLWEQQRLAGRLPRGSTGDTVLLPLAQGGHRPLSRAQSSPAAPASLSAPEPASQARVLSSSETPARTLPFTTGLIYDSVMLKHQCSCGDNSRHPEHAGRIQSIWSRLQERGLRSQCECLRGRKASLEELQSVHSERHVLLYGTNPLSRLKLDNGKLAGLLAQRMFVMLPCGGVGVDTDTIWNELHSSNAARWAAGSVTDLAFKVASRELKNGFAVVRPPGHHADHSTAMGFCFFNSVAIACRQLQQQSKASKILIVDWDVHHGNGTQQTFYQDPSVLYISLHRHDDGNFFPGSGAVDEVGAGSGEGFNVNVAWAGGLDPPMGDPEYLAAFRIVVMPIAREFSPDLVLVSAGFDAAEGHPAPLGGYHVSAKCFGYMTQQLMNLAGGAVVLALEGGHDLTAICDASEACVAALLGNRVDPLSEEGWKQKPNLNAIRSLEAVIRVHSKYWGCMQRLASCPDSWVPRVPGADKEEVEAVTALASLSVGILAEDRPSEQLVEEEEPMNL

[4] = molecular target: T4, Histone deacetylase 8 (Homo sapiens) (UniProt Q9BY41); test: Inhibition of HDAC8 (unknown origin) at 1 uM incubated for 30 mins in presence of BSA and DTT by fluorescence assay; how it was run: as §1
T4 sequence (whole entry): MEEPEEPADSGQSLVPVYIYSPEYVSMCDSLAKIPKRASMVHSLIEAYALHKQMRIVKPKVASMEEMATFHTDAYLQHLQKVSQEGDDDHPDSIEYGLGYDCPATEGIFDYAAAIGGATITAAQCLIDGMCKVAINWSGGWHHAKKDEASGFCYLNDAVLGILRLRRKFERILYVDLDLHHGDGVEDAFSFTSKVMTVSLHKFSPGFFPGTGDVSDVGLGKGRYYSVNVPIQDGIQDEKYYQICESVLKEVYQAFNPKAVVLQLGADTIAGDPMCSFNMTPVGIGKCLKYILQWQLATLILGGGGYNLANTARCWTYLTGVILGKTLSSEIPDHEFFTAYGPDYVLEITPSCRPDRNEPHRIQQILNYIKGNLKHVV

Histone deacetylase 4 = Histone deacetylase 4 (Homo sapiens, UniProt P56524); test: Inhibition of HDAC4 (unknown origin) at 1 uM incubated for 30 mins in presence of BSA and DTT by fluorescence assay; how it was run: as §1
Histone deacetylase 5 [5] = molecular target: T1, Histone deacetylase 5; test: Inhibition of HDAC5 (unknown origin) at 1 uM incubated for 30 mins in presence of BSA and DTT by fluorescence assay; how it was run: as §1
[6] = Antiproliferative activity against human HCT116 cells after 48 hrs in presence of DTT by MTT assay; assay type: functional, cell-based; conditions: HCT-116, 48 h
How it was run: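 Disulfide compounds were pretreated with DTT to reduce the disulfide bond before testing.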

T1 sequence (Q9UQL6 whole entry, canonical isoform): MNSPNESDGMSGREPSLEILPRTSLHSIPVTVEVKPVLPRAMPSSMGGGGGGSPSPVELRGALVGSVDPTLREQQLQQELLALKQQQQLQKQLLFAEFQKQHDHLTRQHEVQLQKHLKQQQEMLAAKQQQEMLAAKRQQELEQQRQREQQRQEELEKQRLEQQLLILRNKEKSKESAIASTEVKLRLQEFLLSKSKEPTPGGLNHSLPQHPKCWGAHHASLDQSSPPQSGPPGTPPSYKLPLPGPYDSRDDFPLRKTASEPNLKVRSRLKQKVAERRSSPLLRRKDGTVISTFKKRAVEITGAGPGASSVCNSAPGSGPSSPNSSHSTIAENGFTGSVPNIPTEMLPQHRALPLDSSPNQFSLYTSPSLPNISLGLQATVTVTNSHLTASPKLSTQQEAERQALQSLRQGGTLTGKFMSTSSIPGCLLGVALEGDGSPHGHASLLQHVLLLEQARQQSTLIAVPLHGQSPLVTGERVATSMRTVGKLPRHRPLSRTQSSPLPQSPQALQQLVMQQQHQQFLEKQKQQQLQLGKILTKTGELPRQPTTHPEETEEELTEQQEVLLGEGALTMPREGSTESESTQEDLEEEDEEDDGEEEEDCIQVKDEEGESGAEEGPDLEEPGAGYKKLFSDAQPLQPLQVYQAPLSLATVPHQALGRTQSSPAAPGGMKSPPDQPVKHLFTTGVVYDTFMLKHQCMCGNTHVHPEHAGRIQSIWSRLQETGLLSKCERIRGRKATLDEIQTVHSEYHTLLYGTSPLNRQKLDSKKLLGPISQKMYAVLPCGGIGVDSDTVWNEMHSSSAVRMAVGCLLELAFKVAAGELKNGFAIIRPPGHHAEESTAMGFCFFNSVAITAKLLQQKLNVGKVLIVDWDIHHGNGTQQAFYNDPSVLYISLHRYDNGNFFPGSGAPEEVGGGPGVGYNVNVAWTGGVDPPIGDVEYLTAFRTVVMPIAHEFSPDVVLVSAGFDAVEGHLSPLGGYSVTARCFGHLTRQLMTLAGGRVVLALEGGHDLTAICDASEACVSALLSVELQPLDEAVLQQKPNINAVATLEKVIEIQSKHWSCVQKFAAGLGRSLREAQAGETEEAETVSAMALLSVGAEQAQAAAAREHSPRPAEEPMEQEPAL
Sequence of Histone deacetylase 4 (P56524 whole entry): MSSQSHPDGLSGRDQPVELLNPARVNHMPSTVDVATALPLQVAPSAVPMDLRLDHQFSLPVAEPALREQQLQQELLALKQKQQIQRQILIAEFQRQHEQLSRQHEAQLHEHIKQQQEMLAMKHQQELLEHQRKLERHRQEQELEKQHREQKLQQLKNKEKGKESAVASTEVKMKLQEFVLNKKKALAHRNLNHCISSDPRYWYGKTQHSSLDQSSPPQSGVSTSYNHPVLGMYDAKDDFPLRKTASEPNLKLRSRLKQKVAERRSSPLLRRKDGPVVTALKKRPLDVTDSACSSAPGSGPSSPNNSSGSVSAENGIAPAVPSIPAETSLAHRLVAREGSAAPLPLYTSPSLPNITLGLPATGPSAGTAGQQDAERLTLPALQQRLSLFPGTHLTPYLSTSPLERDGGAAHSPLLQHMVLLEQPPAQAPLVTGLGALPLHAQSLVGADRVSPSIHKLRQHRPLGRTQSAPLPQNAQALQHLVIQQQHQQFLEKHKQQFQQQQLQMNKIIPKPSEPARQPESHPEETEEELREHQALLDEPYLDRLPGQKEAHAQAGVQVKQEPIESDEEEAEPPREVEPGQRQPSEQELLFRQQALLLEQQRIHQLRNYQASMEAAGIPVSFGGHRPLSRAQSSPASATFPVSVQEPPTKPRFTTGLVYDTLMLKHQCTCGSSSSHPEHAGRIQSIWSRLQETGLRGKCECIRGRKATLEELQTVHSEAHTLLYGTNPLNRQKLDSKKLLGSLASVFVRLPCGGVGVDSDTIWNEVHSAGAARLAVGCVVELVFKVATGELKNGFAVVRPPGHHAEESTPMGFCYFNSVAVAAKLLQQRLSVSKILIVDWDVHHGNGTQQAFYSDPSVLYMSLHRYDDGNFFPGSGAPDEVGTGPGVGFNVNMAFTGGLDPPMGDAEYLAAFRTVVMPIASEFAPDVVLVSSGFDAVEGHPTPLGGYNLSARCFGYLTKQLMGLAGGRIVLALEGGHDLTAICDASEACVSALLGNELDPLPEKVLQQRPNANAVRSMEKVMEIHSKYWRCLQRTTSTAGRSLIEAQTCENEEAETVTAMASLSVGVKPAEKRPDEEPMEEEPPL

IC50 (Histone deacetylase 5 [1])	IC50 (Histone deacetylase 11) [nM]	inhibition [2]	inhibition [3] [%]	inhibition [4] [%]	inhibition (Histone deacetylase 4) [%]	inhibition (Histone deacetylase 5 [5]) [%]	SMILES	IC50 [6] [nM]
Not Active	0.2	Dose-dependent effect	< 20	35	< 20	< 20	CC(C)[C@@H]1NC(=O)[C@]2(C)CSC(=N2)c2csc(n2)CNC(=O)C[C@@H](/C=C/CCSSC[C@H](NC(=O)OC(C)(C)C)C(=O)OC(C)(C)C)OC1=O	13
Not Active	0.1	Dose-dependent effect	< 20	40	< 20	< 20	CC(C)[C@@H]1NC(=O)[C@]2(C)CSC(=N2)c2csc(n2)CNC(=O)C[C@@H](/C=C/CCSSCC/C=C/[C@@H]2CC(=O)NCc3nc(cs3)C3=N[C@@](C)(CS3)C(=O)N[C@@H](C(C)C)C(=O)O2)OC1=O	12
